# Measured values collected from several papers.
# Protocols differ between the studies behind these lines.
# KIT: Mast/stem cell growth factor receptor Kit (KIT, Homo sapiens, UniProt P10721)
# KIT D816V: Mast/stem cell growth factor receptor Kit (KIT, Homo sapiens, UniProt P10721, D816V)
SMILES,target,assay,conditions,measurement,result
COCc1c(-c2cc3cc(C)cc(OC)c3s2)c2c(N)ncnn2c1CN1CCNC(=O)C1,"Mast/stem cell growth factor receptor Kit (KIT, Homo sapiens, UniProt P10721, L576P)","cell-free assay, competition with immobilised ligand",1 µM,inhibition,93.1%
COc1ncccc1-c1cnn2ccc(N3CCN(C(=O)OC(C)C)CC3)nc12,KIT,"binding, competition with immobilised ligand",1 µM,remaining binding,84%
Cn1cc(-c2cc(F)cc(N3CCn4c(cc5c4CCCC5)C3=O)c2CO)cc(Nc2ccc(N3CCN(C4COC4)CC3)cn2)c1=O,KIT,"enzyme activity, inhibitor",0.1 µM,inhibition,5%
C#Cc1n[nH]c2c(-c3cn([C@@H](C)c4ccccc4)c(=O)[nH]c3=O)cc(F)cc12,KIT,"enzyme activity, inhibitor",0.1 µM,inhibition,0.1%
Cn1cc(-c2cccc(N3CCc4c(sc5c4CC(C)(C)C5)C3=O)c2CO)cc(Nc2ccncn2)c1=O,KIT,"enzyme activity, inhibitor",1 µM,inhibition,-11%
Cc1nn(C)cc1-c1nc2c(N3CCN(Cc4ccc(Cl)cc4)CC3)c(Cl)cnc2[nH]1,KIT D816V,"binding, competition with immobilised ligand",1 µM,remaining binding,9.2%
C#Cc1n[nH]c2c(-c3cn(C(C)c4ccccn4)c(=O)[nH]c3=O)cc(F)cc12 (centres unmarked),KIT,"enzyme activity, inhibitor",1 µM,inhibition,-6.3%
C=CC(=O)Nc1cccc(CN2C(=O)N(c3c(Cl)c(OC)cc(OC)c3Cl)Cc3cnc(NCCCCN(CC)CC)nc32)c1,KIT,"binding, competition with immobilised ligand",10 µM,remaining binding,1.2%
Nc1ncc(-c2nc(N3CCOCC3)nc(N3CCOCC3)n2)c(C(F)F)n1,KIT D816V,"binding, competition with immobilised ligand",10 µM,remaining binding,58%
Cn1cncc1[C@@](O)(COc1ccc(C#N)cc1-c1ccc(OC(F)(F)F)cc1)c1ccc(C#N)cc1,"Mast/stem cell growth factor receptor Kit (KIT, Homo sapiens, UniProt P10721, A829P)","cell-free assay, competition with immobilised ligand",1 µM,remaining binding,100%
O=c1[nH]c2ccccc2n1C1CCN(Cc2ccc(-c3[nH]c4cc5ncnc5cc4nc3-c3ccccc3)cc2)CC1,KIT,cell-free assay,0.5 µM,remaining signal,91.7%
